Assay results as given in article PMC10524360 (Cell chemical biology, 2023).
Entries after “also recorded” stand apart in the source; their conditions may differ. Residues, ends and D or L forms follow the SMILES beside them. *: point of attachment. Cbz = O=C(OCc1ccccc1)*; CH2F = FC*

What was measured:
[1] = test system: H460^C Cas9 cells; test: cell death; assay type: cell-based, human; settings: for minimal dose that achieves maximal synergy for inducing ferroptosis: checkerboard FSEN1 (0–15 μM) x RSL3 (0–15 μM); for effect on cell death induced by co-treatment of FSEN1 and RSL3: H460^C Cas9, 5 μM RSL3 + 1 μM FSEN1, Z-VAD 10 μM, Nec1s 1 μM; for effect on cell death induced by co-treatment of FSEN1 and RSL3 / effect on cell death induced by DHA and FSEN1 together: Fer-1 2 μM, DFO 100 μM, idebenone 10 μM, tocopherol 10 μM
Summary of the method: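 H460C Cas9 cells get dose series of RSL3 or DHA with vehicle or 1 μM FSEN1, plus ferroptosis inhibitors where indicated (Fer-1 2 μM, DFO 100 μM, idebenone 10 μM, tocopherol 10 μM). Dead cells are stained with SYTOX Green and imaged on IncuCyte over 24 hr. Lethal fraction is dead/total cells, and its AUC is fit against concentration (variable slope) for EC50. Mean ± SEM, 2–3 biological replicates.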

[2] = test system: H460^C GPX4^KO cells; test: cell death; assay type: cell-based, human
Summary of the method: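 Cells were seeded in triplicate at 1000–1500 cells/well (384-well) 24 h before treatment. Test compound was added in medium with 30 nM SYTOX Green, and the plates were imaged (IncuCyte, 37°C, 5% CO2) every 1.5 or 3 h over 24 h. Lethal fraction = SYTOX+/(SYTOX+ plus mCherry+) objects; AUC averaged over three biological replicates; EC50 from a variable-slope fit.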

[3] = test system: H460^C FSP1^KO cells; test: cell death; assay type: cell-based, human; settings: for cell death, single agent: 24 h library screen, 40 μM compounds
Summary of the method: (§1)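 H460C knockout cells (mFSP1-overexpressing where stated) were seeded at 1500 cells/well in 384-well plates 24 h before treatment. Drug-containing medium with 30 nM SYTOX Green was added and cells were imaged in an IncuCyte at 37°C, 5% CO2 every 4 h for 24 h. Lethal fraction = SYTOX+/(SYTOX+ plus mCherry+) objects; AUC was fitted to a variable-slope curve for EC50.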

[4] = test system: A375 melanoma cells; test: cell death in A375 cells; assay type: cell-based, human; settings: 1 μM FSEN1
Summary of the method: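 Melanoma cells were treated with the test compound (1 μM), with 2 μM Fer-1 where indicated. Cell death was quantified as SYTOX Green-positive objects per mm2; mean ± SEM of two biological replicates.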

[5] = metabolic stability in mouse liver microsomes; assay type: in vitro ADME; settings: mouse liver microsomes 0.5 mg/mL, 2 μM FSEN1
Summary of the method: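 The test compound (2 μM) was incubated with 0.5 mg/mL mouse liver microsomes and 1.0 mM NADPH at 37°C, in triplicate, and sampled at 0, 5, 15, 30 and 45 min. Controls were no NADPH (negative) and 2 μM midazolam (positive). t1/2 = ln2/k; CLint = ln2/t1/2 × incubation volume/microsomal protein (μL/min/mg).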

[6] = target: T1, purified mFSP1 (Mus musculus, UniProt Q8BUE4); test: in vitro mFSP1 CoQ1 oxidoreductase activity assay; assay type: biochemical; settings: 125 nM mFSP1
T1 sequence (Q8BUE4 2-380 isoform Q8BUE4-2 limits assumed): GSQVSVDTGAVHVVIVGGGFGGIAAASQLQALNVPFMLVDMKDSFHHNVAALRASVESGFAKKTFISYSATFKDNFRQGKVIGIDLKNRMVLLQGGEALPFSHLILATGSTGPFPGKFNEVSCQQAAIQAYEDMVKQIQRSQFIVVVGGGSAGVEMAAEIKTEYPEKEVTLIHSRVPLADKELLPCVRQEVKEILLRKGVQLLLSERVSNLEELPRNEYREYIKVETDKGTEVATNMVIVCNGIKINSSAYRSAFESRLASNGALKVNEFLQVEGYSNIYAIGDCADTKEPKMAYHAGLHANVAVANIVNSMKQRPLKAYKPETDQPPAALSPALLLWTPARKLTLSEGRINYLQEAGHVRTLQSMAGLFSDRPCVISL
Summary of the method: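 Purified enzyme in PBS was shaken briefly with the test compound (DMSO) and preincubated 30 min at RT. A 2X NADH/CoQ1 mix started the reaction; final 400 μM CoQ1, 500 μM NADH, 0.01–20 μM compound. Mouse FSP1 was used at 125 nM to match the specific activity of 12.5 nM human FSP1. Absorbance at 355 nm was read every 2.5 min; percent activity was used for IC50.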

[7] = test system: H460^C Cas9 cells; test: lipid peroxidation assay; assay type: cell-based, human; settings: 1 μM FSEN1 with 200 nM RSL3
Summary of the method: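 Cells in 6-well plates were treated 5 h with 200 nM RSL3 ± 1 μM test compound. They were washed in DPBS with Ca/Mg, labelled with BODIPY 581/591 C11 and trypsinised. Green fluorescence was measured by flow cytometry (FITC channel, >10,000 cells). Mean ± SD of n=3; one-way ANOVA with Tukey's test.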

[8] = test system: A549 lung cancer cells; test: RSL3-induced cell death in A549 cells; assay type: cell-based, human; settings: RSL3 with 1 μM FSEN1
[9] = target: T2, FSP1 (Homo sapiens, UniProt Q9BRQ8); test: FSP1 enzyme kinetics; assay type: biochemical
T2 sequence (Q9BRQ8 2-373 limits assumed): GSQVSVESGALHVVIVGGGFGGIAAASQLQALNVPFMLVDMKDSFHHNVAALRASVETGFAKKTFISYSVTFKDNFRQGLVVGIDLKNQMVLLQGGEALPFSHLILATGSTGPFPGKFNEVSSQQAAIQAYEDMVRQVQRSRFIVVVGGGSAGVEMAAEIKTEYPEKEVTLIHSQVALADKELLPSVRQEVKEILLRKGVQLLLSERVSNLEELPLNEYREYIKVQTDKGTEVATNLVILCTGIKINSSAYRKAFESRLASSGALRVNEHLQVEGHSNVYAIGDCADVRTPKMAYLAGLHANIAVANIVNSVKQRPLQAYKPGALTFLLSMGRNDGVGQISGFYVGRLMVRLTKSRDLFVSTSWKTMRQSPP
Summary of the method: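 His-tagged human FSP1 (expressed in E. coli, Ni-NTA purified) in PBS was preincubated 30 min at RT with the test compound. NADH series: 25 nM enzyme, 10 μM CoQ-coumarin, 1–50 μM NADH, 50–500 nM compound. CoQ-coumarin series: 6.25 nM enzyme, 1–30 μM CoQ-coumarin, 200 μM NADH, 12.5–125 nM compound. Fluorescence (Ex 405/Em 475 nm) read every 15 s at RT; three biological replicates; Vmax and Km by nonlinear regression.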

[10] = target: NQO1 (Homo sapiens, UniProt P15559); test: in vitro NQO1 CoQ1 oxidoreductase activity assay; assay type: biochemical; settings: increasing concentrations of FSEN1
[11] = in vivo pharmacokinetics in mice; parameters: species or system BALB/c mice; settings: single 20 mg/kg I.P. dose
Summary of the method: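 Mice (20–25 g) were group-housed five per cage at 22°C on a 12 h light/dark cycle. Each received a single 20 mg/kg intraperitoneal dose in a vehicle containing 20% DMSO, 20% ethanol and 20% PEG40. Plasma Cmax and elimination half-life are reported as median (IQR), n=5.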

[12] = test system: FSP1^KO cells overexpressing mFSP1; test: RSL3-induced ferroptosis in FSP1 knockout cells overexpressing mouse FSP1; assay type: cell-based, human
Summary of the method: as §1

Sequence of NQO1 (P15559 2-274 limits assumed): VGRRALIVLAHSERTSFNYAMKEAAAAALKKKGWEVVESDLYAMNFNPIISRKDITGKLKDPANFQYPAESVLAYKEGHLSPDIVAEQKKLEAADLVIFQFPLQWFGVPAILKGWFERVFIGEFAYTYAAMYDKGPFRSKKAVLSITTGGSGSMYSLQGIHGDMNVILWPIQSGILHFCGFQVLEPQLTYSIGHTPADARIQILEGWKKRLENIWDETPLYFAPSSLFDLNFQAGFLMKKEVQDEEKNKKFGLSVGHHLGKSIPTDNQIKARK

Molecule: Cc1ccc(-c2c(C#N)c(N)n3c(nc4ccccc43)c2C#N)cc1 [iFSP1, reference compound]
- cell death, single agent ([1]; H460^C Cas9 cells): not in the H460^C Cas9 cells
- cell death, single agent [2]: selectively triggered cell death

Molecule: COC(=O)c1ccc([C@@H]2c3[nH]c4ccccc4c3C[C@@H](C(=O)OC)N2C(=O)CCl)cc1 [RSL3]
- cell death, single agent ([1]; H460^C Cas9 cells): not the H460^C Cas9 cells
- minimal dose that achieves maximal synergy for inducing ferroptosis ([1]; H460^C Cas9 cells): 0.55 µM
- cell death, single agent ([3]; H460^C FSP1^KO cells): cytotoxic

Molecule: COC1=C(OC)C(=O)C(CCCCCCCCCCO)=C(C)C1=O [idebenone]
- effect on cell death induced by co-treatment of FSEN1 and RSL3 [1]: blocked
- effect on cell death induced by DHA and FSEN1 together ([1]; H460^C cells, 1 μM FSEN1): strongly suppressed

Molecule: CCOC(=O)c1ccc(NC2CCCCC2)c(N)c1 [Fer-1, ferrostatin-1]
- effect on cell death induced by co-treatment of FSEN1 and RSL3 [1]: blocked
- effect on cell death induced by DHA and FSEN1 together ([1]; H460^C cells, 1 μM FSEN1): strongly suppressed

Molecule: C[C@H]1[C@@H](O)O[C@@H]2O[C@@]3(C)CC[C@H]4[C@H](C)CC[C@@H]1[C@@]24OO3 [DHA, dihydroartemisinin, reference compound]
- cell death, single agent ([1]; H460^C Cas9 cells): induced minimal amounts of ferroptosis on its own
- cell death, single agent ([3]; H460^C FSP1^KO cells): selectively induced cell death

Molecule: CC(=O)N(O)CCCCCNC(=O)CCC(=O)N(O)CCCCCNC(=O)CCC(=O)N(O)CCCCCN [DFO, deferoxamine]
- effect on cell death induced by co-treatment of FSEN1 and RSL3 [1]: blocked
- effect on cell death induced by DHA and FSEN1 together ([1]; H460^C cells, 1 μM FSEN1): completely suppressed

Molecule: CN1C(=O)NC(Cc2c[nH]c3c(Cl)cccc23)C1=O (centres unmarked) [Nec1s]
- effect on cell death induced by co-treatment of FSEN1 and RSL3 [1]: no effect

Molecule: COc1ccc(N2CCN(Cc3cn4c(-c5ccc(Br)cc5)nnc4s3)CC2)cc1 [FSEN1]
- sensitization to cell death induced by GPX4 inhibitors RSL3 and ML162 ([1]; H460^C Cas9 cells, 1 μM FSEN1): sensitized
- sensitization to cell death induced by DHA and FINO2 ([1]; H460^C cells, 1 μM FSEN1): strongly sensitized
- minimal dose that achieves maximal synergy for inducing ferroptosis ([1]; H460^C Cas9 cells): 0.55 µM
- ferroptosis in the absence of an RSL3 co-treatment [4]: induced a small amount of ferroptosis
- intrinsic clearance (CLint) [5]: 11.54 μL/min/mg protein
- effect on CoQ1 oxidoreductase activity of purified mFSP1 [6]: no effect
- lipid peroxidation (BODIPY C11) [7]: sensitized cells to lipid peroxidation
- sensitizing effect on ferroptosis induction [8]: particularly large sensitizing effect
- EC50 ([2]; read-out: EC50 for triggering cell death, lethal fraction (AUC) over 24 hr): 69.4 nM
- change in Kcat values ([9]; as FSEN1 concentrations increased): decrease
- mechanism of FSP1 inhibition ([9]; varied NADH and CoQ-coumarin, parallel Lineweaver-Burke slopes): uncompetitive inhibitor
- additional sensitization to DHA and FINO2 induced cell death ([3]; FSP1^KO cells, 1 μM FSEN1): no additional sensitizing effect
- effect on sensitivity to RSL3-induced cell death ([3]; H460^C FSP1^KO cells, 1 μM FSEN1): did not result in any additional sensitization; also recorded: no effect
- effect on CoQ oxidoreductase activity of NQO1 [10]: no effect
- median elimination half-life ([11]; n=5, IQR 6.1 – 8.8): 8.0 h
- median maximum plasma concentration ([11]; n=5, IQR 71.0–123.0): 97.6 ng/mL
- effect on ferroptosis sensitivity (RSL3) ([12]; FSP1^KO cells overexpressing mFSP1, 1 μM FSEN1): no effect
- effect on sensitivity to RSL3 ([12]; FSP1^KO cells overexpressing mFSP1, FSEN1 up to 15 μM): no effect

Molecule: tocopherol
- effect on cell death induced by co-treatment of FSEN1 and RSL3 [1]: blocked
- effect on cell death induced by DHA and FSEN1 together ([1]; H460^C cells, 1 μM FSEN1): strongly suppressed

Molecule: COC(=O)C[C@H](NC(=O)[C@H](C)NC(=O)[C@@H](NC(=O)OCc1ccccc1)C(C)C)C(=O)CF [Z-VAD-FMK] (Cbz-Val-Ala-Asp(OMe)-CH2F)
- effect on cell death induced by co-treatment of FSEN1 and RSL3 [1]: no effect
